Results taken from ChEMBL document CHEMBL4184148 (Bioorg Med Chem Lett, 2017).

Legend:
[1] = target: Myosin light chain kinase (Homo sapiens) (UniProt Q32MK0); assay: Binding affinity to wild-type human partial length MLCK (D488 to K800 residues) expressed in Escherichia coli BL21 at 1 uM by Kinomescan method relative to control
[2] = target: Cyclin-dependent kinase 8 (Homo sapiens) (UniProt P49336); assay: Binding affinity to wild-type human partial length CDK8 (M1 to T360 residues) expressed in Escherichia coli BL21 at 1 uM by Kinomescan method relative to control
[3] = target: Insulin receptor (Homo sapiens) (UniProt P06213); assay: Binding affinity to wild-type human partial length INSR (P997 to E1318 residues) expressed in HEK293 cells at 1 uM by Kinomescan method relative to control; assay type: cell-based
[4] = tested on: Mast/stem cell growth factor receptor Kit (Homo sapiens), P10721 [V559D,V654A]; assay: Binding affinity to human partial length KIT V559D/V654A double mutant (Y545 to D952 residues) expressed in Escherichia coli BL21 at 1 uM by Kinomescan method relative to control
[5] = tested on: Receptor-type tyrosine-protein kinase FLT3 (Homo sapiens), P36888 [K663Q]; assay: Binding affinity to human partial length FLT3 K663Q mutant (V592 to Y969 residues) expressed in Escherichia coli BL21 at 1 uM by Kinomescan method relative to control
[6] = target: Mitogen-activated protein kinase kinase kinase 9 (Homo sapiens) (UniProt P80192); assay: Binding affinity to wild-type human partial length MLK1 (V88 to W426 residues) expressed in Escherichia coli BL21 at 1 uM by Kinomescan method relative to control
[7] = target: Serine/threonine-protein kinase B-raf (Homo sapiens) (UniProt P15056); assay: Binding affinity to wild-type human partial length BRAF (S429 to E741 residues) expressed in HEK293 cells at 1 uM by Kinomescan method relative to control; assay type: cell-based
[8] = target: Serine/threonine-protein kinase Nek6 (Homo sapiens) (UniProt Q9HC98); assay: Binding affinity to wild-type human full length NEK6 (M8 to T313 residues) expressed in Escherichia coli BL21 at 1 uM by Kinomescan method relative to control
Procedure, shortened: (§1)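 Kinome-wide competition binding panel run by an outside provider, with each compound tested at a single concentration. Activity is read against the kinase panel.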

[9] = target: Serine/threonine-protein kinase Nek11 (Homo sapiens) (UniProt Q8NG66); assay: Binding affinity to wild-type human partial length NEK11 (M1 to E313 residues) expressed in HEK293 cells at 1 uM by Kinomescan method relative to control; assay type: cell-based
[10] = tested on: Phosphatidylinositol 4,5-bisphosphate 3-kinase catalytic subunit alpha isoform (Homo sapiens), P42336 [H1047L]; assay: Binding affinity to human partial length PIK3CA H1047L mutant (R108 to N1068 residues) expressed in HEK293 cells at 1 uM by Kinomescan method relative to control; assay type: cell-based
[11] = target: Serine/threonine-protein kinase NLK (Homo sapiens) (UniProt Q9UBE8); assay: Binding affinity to wild-type human full length NLK (M13 to E527 residues) expressed in Escherichia coli BL21 at 1 uM by Kinomescan method relative to control; procedure, shortened: as §1
[12] = target: Serine/threonine-protein kinase SIK2 (Homo sapiens) (UniProt Q9H0K1); assay: Binding affinity to wild-type human full length SIK2 (M1 to N926 residues) expressed in Escherichia coli BL21 at 1 uM by Kinomescan method relative to control; procedure, shortened: as §1
[13] = target: Tyrosine-protein kinase JAK1 (Homo sapiens) (UniProt P23458); assay: Binding affinity to wild-type human partial length JAK1 JH2 pseudokinase domain (R537 to D855 residues) expressed in HEK293 cells at 1 uM by Kinomescan method relative to control; assay type: cell-based
[14] = target: Wee1-like protein kinase (Homo sapiens) (UniProt P30291); assay: Binding affinity to wild-type human partial length WEE1 (M291 to K575 residues) expressed in Escherichia coli BL21 at 1 uM by Kinomescan method relative to control
[15] = target: Dual specificity tyrosine-phosphorylation-regulated kinase 1B (Homo sapiens) (UniProt Q9Y463); assay: Binding affinity to wild-type human full length DYRK1B (M1 to S629 residues) expressed in Escherichia coli BL21 at 1 uM by Kinomescan method relative to control
Procedure, shortened: (§2)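 Run as one kinome-wide competition binding panel with each compound at a single fixed concentration. Results were plotted as a kinome-wide selectivity map.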

[16] = target: Platelet-derived growth factor receptor beta (Homo sapiens) (UniProt P09619); assay: Binding affinity to wild-type human partial length PDGFRB (V582 to Y1009 residues) expressed in Escherichia coli BL21 at 1 uM by Kinomescan method relative to control
[17] = target: Rho-associated protein kinase 2 (Homo sapiens) (UniProt O75116); assay: Binding affinity to wild-type human partial length ROCK2 (M1 to T431 residues) expressed in HEK293 cells at 1 uM by Kinomescan method relative to control; assay type: cell-based
[18] = target: Leukocyte tyrosine kinase receptor (Homo sapiens) (UniProt P29376); assay: Binding affinity to wild-type human partial length LTK (P422 to S744 residues) expressed in Escherichia coli BL21 at 1 uM by Kinomescan method relative to control
[19] = target: Serine/threonine-protein kinase PLK4 (Homo sapiens, UniProt O00444); assay: Inhibition of GST-tagged human PLK4 (1 to 836 residues) by Lanthascreen binding assay
[20] = target: Serine/threonine-protein kinase mTOR (Homo sapiens) (UniProt P42345); assay: Binding affinity to wild-type human partial length MTOR (L1382 to W2549 residues) expressed in HEK293 cells at 1 uM by Kinomescan method relative to control; assay type: cell-based
[21] = target: Cyclin-dependent kinase-like 1 (Homo sapiens) (UniProt Q00532); assay: Binding affinity to wild-type human full length CDKL1 (M1 to I358 residues) expressed in HEK293 cells at 1 uM by Kinomescan method relative to control; assay type: cell-based; procedure, shortened: as §2
[22] = target: Bone morphogenetic protein receptor type-1B (Homo sapiens) (UniProt O00238); assay: Binding affinity to wild-type human partial length BMPR1B (D178 to L502 residues) expressed in HEK293 cells at 1 uM by Kinomescan method relative to control; assay type: cell-based
[23] = target: Macrophage-stimulating protein receptor (Homo sapiens) (UniProt Q04912); assay: Binding affinity to wild-type human partial length MST1R (I1057 to L1363 residues) expressed in Escherichia coli BL21 at 1 uM by Kinomescan method relative to control
[24] = target: Tyrosine-protein kinase JAK3 (Homo sapiens) (UniProt P52333); assay: Binding affinity to wild-type human partial length JAK3 JH1 catalytic domain (I781 to S1124 residues) expressed in HEK293 cells at 1 uM by Kinomescan method relative to control; assay type: cell-based
[25] = target: Serine/threonine-protein kinase 3 (Homo sapiens) (UniProt Q13188); assay: Binding affinity to wild-type human partial length MST2 (D17 to E318 residues) expressed in Escherichia coli BL21 at 1 uM by Kinomescan method relative to control
Serine/threonine-protein kinase 3 (Homo sapiens), sequence (Q13188 whole entry, the tested form may be a part): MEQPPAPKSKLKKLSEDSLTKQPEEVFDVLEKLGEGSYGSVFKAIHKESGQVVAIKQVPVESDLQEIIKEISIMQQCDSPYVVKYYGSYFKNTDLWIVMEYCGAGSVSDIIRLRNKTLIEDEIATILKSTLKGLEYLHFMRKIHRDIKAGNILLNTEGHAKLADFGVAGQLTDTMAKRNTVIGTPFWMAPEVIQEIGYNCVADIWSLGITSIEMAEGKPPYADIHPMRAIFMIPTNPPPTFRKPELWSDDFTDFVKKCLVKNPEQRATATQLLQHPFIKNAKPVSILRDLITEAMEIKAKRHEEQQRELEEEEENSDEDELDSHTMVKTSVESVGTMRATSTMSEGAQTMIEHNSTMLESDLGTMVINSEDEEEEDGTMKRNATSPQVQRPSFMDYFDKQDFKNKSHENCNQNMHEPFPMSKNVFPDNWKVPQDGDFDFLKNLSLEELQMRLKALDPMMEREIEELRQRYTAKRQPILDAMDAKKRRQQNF

Serine/threonine-protein kinase SIK2 (Homo sapiens), sequence (Q9H0K1 whole entry, looked up, the tested form may be a part): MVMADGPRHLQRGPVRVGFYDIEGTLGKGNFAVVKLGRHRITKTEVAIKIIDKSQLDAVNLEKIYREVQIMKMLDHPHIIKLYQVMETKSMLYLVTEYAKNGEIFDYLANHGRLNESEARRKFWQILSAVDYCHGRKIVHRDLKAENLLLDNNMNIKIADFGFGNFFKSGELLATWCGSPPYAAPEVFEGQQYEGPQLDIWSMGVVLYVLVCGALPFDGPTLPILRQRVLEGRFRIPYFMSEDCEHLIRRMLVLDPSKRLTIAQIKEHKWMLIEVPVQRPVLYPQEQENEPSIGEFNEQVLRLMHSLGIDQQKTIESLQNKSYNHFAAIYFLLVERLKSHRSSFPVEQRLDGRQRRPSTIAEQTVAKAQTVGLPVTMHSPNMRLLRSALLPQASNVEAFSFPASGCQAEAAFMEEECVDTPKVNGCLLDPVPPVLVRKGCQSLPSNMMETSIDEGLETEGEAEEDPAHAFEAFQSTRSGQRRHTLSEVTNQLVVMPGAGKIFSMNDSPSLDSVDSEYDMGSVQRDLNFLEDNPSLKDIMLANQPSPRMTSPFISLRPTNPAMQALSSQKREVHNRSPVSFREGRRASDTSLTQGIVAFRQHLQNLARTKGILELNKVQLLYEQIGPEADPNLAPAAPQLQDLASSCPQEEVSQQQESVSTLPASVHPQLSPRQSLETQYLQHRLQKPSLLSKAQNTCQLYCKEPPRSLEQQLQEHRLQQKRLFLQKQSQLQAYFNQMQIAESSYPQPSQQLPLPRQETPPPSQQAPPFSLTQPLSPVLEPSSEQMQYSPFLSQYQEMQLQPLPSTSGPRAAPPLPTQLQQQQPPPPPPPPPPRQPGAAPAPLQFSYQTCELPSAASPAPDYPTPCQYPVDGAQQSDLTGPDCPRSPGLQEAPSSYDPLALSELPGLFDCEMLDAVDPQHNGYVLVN
Rho-associated protein kinase 2 (Homo sapiens), sequence (O75116 whole entry, looked up, the tested form may be a part): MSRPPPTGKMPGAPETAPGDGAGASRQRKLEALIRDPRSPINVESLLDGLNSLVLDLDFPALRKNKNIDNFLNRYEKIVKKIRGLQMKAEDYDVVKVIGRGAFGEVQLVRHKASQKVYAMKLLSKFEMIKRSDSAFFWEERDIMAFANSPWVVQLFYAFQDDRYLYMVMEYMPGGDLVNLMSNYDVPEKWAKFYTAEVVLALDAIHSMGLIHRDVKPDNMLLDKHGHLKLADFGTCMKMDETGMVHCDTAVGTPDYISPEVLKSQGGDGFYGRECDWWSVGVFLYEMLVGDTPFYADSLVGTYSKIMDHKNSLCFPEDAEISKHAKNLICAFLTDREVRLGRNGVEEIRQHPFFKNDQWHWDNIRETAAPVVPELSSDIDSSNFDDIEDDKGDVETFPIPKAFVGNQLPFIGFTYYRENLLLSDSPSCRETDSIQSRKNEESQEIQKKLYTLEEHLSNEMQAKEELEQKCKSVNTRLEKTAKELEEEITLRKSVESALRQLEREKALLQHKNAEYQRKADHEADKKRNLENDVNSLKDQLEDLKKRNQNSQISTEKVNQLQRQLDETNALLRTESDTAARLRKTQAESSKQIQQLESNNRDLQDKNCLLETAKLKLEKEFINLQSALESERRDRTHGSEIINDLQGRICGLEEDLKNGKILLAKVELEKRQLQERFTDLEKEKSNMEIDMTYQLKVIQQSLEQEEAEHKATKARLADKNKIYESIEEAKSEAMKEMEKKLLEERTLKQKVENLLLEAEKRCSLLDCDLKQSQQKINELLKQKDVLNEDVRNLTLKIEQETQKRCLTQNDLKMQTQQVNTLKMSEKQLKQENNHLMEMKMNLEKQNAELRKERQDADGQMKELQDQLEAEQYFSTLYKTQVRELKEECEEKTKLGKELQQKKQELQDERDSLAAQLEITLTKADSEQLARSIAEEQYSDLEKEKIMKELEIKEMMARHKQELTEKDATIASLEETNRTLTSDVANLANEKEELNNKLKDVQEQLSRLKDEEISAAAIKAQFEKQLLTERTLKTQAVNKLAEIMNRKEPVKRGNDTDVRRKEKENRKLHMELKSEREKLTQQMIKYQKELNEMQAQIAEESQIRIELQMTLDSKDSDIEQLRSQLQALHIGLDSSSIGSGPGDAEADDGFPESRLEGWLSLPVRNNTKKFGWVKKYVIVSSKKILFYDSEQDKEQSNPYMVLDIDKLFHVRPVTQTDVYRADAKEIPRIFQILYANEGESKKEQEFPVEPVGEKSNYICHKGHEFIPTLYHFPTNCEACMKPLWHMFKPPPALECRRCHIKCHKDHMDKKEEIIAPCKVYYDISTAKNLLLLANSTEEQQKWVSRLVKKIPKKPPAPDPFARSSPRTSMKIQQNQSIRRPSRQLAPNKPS
Mast/stem cell growth factor receptor Kit (Homo sapiens), P10721 [V559D,V654A], sequence (P10721 whole entry V559D/V654A, the tested form may be a part): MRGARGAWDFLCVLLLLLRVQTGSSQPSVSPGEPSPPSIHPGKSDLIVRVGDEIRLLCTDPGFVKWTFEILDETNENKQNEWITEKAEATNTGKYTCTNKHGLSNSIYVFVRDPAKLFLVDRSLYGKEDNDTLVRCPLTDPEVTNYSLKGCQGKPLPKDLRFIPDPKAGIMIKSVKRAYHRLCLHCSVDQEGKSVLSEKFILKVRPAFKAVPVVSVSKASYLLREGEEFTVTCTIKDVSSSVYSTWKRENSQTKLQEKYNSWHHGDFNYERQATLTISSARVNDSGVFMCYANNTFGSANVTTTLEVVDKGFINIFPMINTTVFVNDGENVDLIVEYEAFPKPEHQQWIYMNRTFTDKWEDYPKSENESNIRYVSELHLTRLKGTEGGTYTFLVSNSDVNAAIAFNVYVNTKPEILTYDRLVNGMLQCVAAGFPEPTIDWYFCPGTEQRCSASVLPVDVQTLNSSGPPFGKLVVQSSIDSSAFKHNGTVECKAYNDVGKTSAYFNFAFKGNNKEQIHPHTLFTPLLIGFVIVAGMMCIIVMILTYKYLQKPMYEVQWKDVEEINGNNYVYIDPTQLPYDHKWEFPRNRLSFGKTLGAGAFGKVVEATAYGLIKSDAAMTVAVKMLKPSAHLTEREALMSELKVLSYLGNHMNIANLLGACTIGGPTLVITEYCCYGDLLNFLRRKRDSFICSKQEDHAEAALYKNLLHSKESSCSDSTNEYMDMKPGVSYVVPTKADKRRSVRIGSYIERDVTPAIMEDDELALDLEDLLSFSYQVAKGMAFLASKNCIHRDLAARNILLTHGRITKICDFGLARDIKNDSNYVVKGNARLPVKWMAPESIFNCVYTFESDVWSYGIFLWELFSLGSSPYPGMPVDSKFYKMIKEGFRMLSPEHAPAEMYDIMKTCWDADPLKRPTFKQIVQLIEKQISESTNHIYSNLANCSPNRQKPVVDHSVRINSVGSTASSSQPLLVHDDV
Platelet-derived growth factor receptor beta (Homo sapiens), sequence (P09619 whole entry, the tested form may be a part): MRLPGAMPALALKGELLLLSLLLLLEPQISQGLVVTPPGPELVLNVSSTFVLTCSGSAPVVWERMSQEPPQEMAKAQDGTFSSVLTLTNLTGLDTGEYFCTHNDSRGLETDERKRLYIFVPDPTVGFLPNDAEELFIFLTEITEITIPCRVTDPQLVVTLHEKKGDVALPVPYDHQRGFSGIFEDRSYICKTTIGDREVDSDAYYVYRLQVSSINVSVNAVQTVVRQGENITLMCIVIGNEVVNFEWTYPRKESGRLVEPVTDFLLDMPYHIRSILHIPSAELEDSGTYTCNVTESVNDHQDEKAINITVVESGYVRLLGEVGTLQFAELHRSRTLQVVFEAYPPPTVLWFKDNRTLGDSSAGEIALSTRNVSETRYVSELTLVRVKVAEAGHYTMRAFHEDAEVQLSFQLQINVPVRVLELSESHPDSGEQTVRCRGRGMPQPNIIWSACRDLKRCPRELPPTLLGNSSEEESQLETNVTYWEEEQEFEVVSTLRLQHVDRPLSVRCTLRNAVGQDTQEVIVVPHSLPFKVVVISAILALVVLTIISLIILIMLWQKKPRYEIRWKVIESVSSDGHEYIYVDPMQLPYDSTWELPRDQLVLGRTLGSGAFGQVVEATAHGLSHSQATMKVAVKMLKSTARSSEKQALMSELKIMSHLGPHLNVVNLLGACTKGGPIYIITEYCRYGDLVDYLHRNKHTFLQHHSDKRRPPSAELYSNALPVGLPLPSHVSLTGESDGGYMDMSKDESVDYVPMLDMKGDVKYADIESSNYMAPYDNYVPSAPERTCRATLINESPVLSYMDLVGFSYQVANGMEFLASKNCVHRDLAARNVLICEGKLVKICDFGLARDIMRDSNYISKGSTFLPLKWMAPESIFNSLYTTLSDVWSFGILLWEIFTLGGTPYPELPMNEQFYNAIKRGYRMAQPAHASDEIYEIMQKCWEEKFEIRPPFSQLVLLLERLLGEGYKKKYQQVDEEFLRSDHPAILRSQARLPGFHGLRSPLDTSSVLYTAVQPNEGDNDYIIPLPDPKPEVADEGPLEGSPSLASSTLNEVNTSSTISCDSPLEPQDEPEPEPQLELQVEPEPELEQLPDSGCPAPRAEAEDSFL

SMILES | Activity [1] | Activity [2] | Activity [3] | Activity [4] | Activity [5] | Activity [6] | Activity [7] | Activity [8] | Activity [9] | Activity [10] | Activity [11] | Activity [12] | Activity [13] | Activity [14] | Activity [15] | Activity [16] | Activity [17] | Activity [18] | IC50 [19] | Activity [20] | also measured
CCC(=O)Nc1ccc(C(=O)Nc2ccc(Nc3ncc4c(n3)N(C)c3ccc(C)cc3C(=O)N4C)cc2)cc1 | 99% | 100% | 65% | 97% | 81% | 88% | 100% | 96% | 96% | 70% | 100% | 78% | 79% | 100% | 100% | 84% | 78% | 85% | 82 nM | 100% | Activity [21]: 88%; Activity [22]: 62%; Activity [23]: 85%; Activity [24]: 100%; Activity [25]: 70%
C=CC(=O)Nc1ccc(C(=O)Nc2ccc(Nc3ncc4c(n3)N(C)c3ccc(C)cc3C(=O)N4C)cc2)cc1 | 90% | 78% | 97% | 91% | 99% | 100% | 100% | 98% | 100% | 63% | 81% | 89% | 100% | 100% | 90% | 94% | 100% | 96% | 43.5 nM | 87% | Activity [21]: 92%; Activity [22]: 100%; Activity [23]: 82%; Activity [24]: 88%; Activity [25]: 100%
